From the EternaBench riboswitch data

System: MS2 coat protein
Assay: apparent Kd, MS2 coat protein; higher = weaker binding; RNA-MaP array
In short: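 Apparent Kd is the median of per-cluster binding-curve fits for designed RNAs transcribed from sequenced DNA templates on an Illumina sequencing chip. The RNAs were incubated at room temperature with fluorescently labeled MS2 coat protein at 1.5 nM to 3 μM, with or without input ligand, and designs measured on fewer than 10 clusters were excluded.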

[1] = designed as: OFF switch for flavin mononucleotide, no ligand
[2] = ligand present: flavin mononucleotide, designed as: OFF switch for flavin mononucleotide
[3] = designed as: ON switch for flavin mononucleotide, no ligand
[4] = ligand present: flavin mononucleotide, designed as: ON switch for flavin mononucleotide

Row | Sequence | apparent Kd [1] | apparent Kd [2] | further results
1 | GCGGAACAUGAGGAUCACCCAUGUAAGGAUAUCGUGAGGGAACGGCAGCAACACUGAUCGAGAAGGUACAGGGC | 23 nM | 36.4 nM | 
2 | CCUGUGAUCCACAUGAGGAUCACCCAUGUAUAAGUGAUUGACAGAAGGAGAGCAUGCUUGUGAUUCUAGGAUAUGUUUCUCAUA | 25.2 nM | 25.9 nM | 
3 | UUGAAACAUGAGGAUCACCCAUGUCAGGAUAUCUUAACCCACUUACGCGAGUGUAGCCAGAGAAGGGACAGCGG | 12.1 nM | 17.4 nM | 
4 | CUCGCGUGAGGAUAUGCCACGCCCGAAAGGCCGGGUCAUCGGCAGAAGGCACAUGAGGAUCACCCAUGUAUCGC | 13.3 nM | 63.9 nM | 
5 | AGCACGAGCGCAGGAUAUGCAUAACCCGUAGCUGCAGAAGGGCGACAUGAGGAUCACCCAUGUAUAUCCAGAACUACAAUCUGA |  |  | apparent Kd [3]: 35.8 nM; apparent Kd [4]: 33 nM
6 | GGAACAUGAGGAUCACCCAUGUAAUCACGACGAGGACCGGUACGGCCGCCACUCGUAUUCACGCAAGGUAGAGGAAUACGUAGGC |  |  | apparent Kd (designed as: OFF switch for tryptophan, no ligand): 12.6 nM; apparent Kd (ligand present: tryptophan, designed as: OFF switch for tryptophan): 13.8 nM
7 | UGUGACCGCCAUUCUCGCGACAUGAGGAUCACCCAUGUUUCCAGAAGGCUCCAGGCUUGUGCUCGAGAGGAUAUGGGAAGAUUC | 28.4 nM | 26.5 nM | 
8 | GGGCACAUGAGGAUCACCCAUGUCCAACGGCGAGGACCGGUACGGCCGCCACUCGGUAUAAGCUUCGAAAAGGAGGAUCCUGCAG |  |  | apparent Kd (designed as: ON switch for tryptophan, no ligand): 38.4 nM; apparent Kd (ligand present: tryptophan, designed as: ON switch for tryptophan): 30.9 nM
9 | UGACUCUCUGUCAGGAUAUAACAAGCUACAGUUUAUUAGAAGGGACAUGAGGAUCACCCAUGUUGAACACCCGA | 7.94 nM | 7.98 nM | 
10 | UGACUGUCGAAAGGAUAUGGUCGCACGCACACAUCAGUGUUUCACAUGAGGAUCACCCAUGUGGUCCAGAAGGUUCAUAAAUAU |  |  | apparent Kd [3]: 197 nM; apparent Kd [4]: 122 nM
11 | CCCGGUGACUAGAAGGCGCCACAUGAGGAUCACCCAUGUAUCAAAGACCGGUGAUUGCCGACGGGCGAGGAUAUAGGUGCGACG | 8.18 nM | 14.5 nM | 
12 | GCAGGAAAGCAGAAGGACACCACAUGAGGAUCACCCAUGUCGGCGCUGACUUUGAUCUUGAGGAUGUAGGAUAUGCGUUUCGGA | 8.76 nM | 17.4 nM | 
13 | GGGAUCGGAGGAUAUCGGUGGUUUAACAUGAGGAUCACCCAUGUGAAUAAACAAGUGGAGCGAGAAGGCCGGCGCU | 14.7 nM | 9.97 nM | 
14 | CGCGGACCACCUGAUACCAGCGCAGUCAUGCAUGAACCCAACAUGAGGAUCACCCAUGUACGCCCUUGGCAGCAGGGAAAAGUCG |  |  | apparent Kd (designed as: OFF switch for theophylline, no ligand): 161 nM; apparent Kd (ligand present: theophylline, designed as: OFF switch for theophylline): 267 nM
15 | AGUAGGCAUUCAGGAUAUGGGGAUUUCUCACUGCCACAUGAGGAUCACCCAUGUGGAAGGUACACCCAGAAGGGAAAGUGGUUA |  |  | apparent Kd [3]: 17 nM; apparent Kd [4]: 11.3 nM
16 | CGACUCCCAGAGAAGGCCGCAAACAUGAGGAUCACCCAUGUACUACCUGAGUCUCGGGCGGUACCGGAGGAUAUCUAGGCUCGC |  |  | apparent Kd [3]: 26.6 nM; apparent Kd [4]: 10.9 nM
17 | CACGUACAUGAGGAUCACCCAUGUAUGUCCGAAACGCGAGUACAGGAUAUGAUAUGGAGAAGUCUUCAGAAGGGUACAAAUCGC |  |  | apparent Kd [3]: 58.4 nM; apparent Kd [4]: 21.6 nM
18 | UGAUACAUGAGGAUCACCCAUGUUGAUCCCGAGAAGUCCGUAAGAAGGACAGACACGAUGGAUCUGUAGGAUAUUACGACGGAC | 182 nM | 122 nM | 
19 | AUCUGGAGAGGAUAUUGAUCGGAACACAUGAGGAUCACCCAUGUGAGCCCUCGUGUCCCUCAAGAAGGCUCGGGCG | 5.73 nM | 7.71 nM | 
20 | UCAUGCUGAGGAUAUACAUGAGGAUCACCCAUGUACAGAAUAAGGGAGUGCCAUCAAAGUAGAAGGCAGGACGU | 14.4 nM | 14.6 nM | 
21 | CUUGUGGCACAGGAUAUUCCGACGUAAUCAAAUGAAGAAGGGUGCACAUGAGGAUCACCCAUGUGUGAACACAA | 12.3 nM | 26.8 nM | 
22 | AAAAUUGAAGGAUAUACAUGAGGAUCACCCAUGUGCAACAUAUUUGAAUGGCCUCACGGUAGAAGGUCAAAACG | 6.83 nM | 7.52 nM | 
23 | UCUAACCUAGGAUAUACAUGCCUUGCGUAGCACAUCCGUUUACAUGAGGAUCACCCAUGUAGAAGGAGGGACGG | 6.55 nM | 8.51 nM | 
24 | AUGCCACCAUACCGCAGUAAUACAUGAGGAUCACCCAUGUAGGAGGAUAUACUUUUGGUAAUGAUGUAGAAGGCCUAGUGGUAC |  |  | apparent Kd [3]: 5.91 nM; apparent Kd [4]: 6.09 nM
25 | CUCGGCGCCCAAGGAUAUAGUGGAGGUAAGAAACUAGAAGGUGGUGUGCUAACAUGUUGUCCUUUACAUGAGGAUCACCCAUGU | 38.6 nM | 32.9 nM | 
26 | GUGAGACAUGAGGAUCACCCAUGUUAGGAUAUAAAAGGCAAACGUAAUGGCGAGGUUAAUAGAAGGAACAGAAA | 15.6 nM | 11.9 nM | 
